Counter-ions that a name gives are not always drawn.
Columns and labels:
[1] = target: T1, Gag-Pol polyprotein [489-587] (Human immunodeficiency virus 1, UniProt P04585); assay: Inhibition of 3'-processing (TC) in the presence of Mn2+ in vitro
T1 construct: 489-587
Procedure, shortened: (§1)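 Purified recombinant HIV-1 integrase with DNAs mimicking one viral cDNA end and a target DNA, Mn2+ as the divalent cofactor; compounds titrated in. Terminal cleavage (3'-processing) and strand-transfer products resolved and read by gel assay.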

[2] = target: T1, Gag-Pol polyprotein [489-587]; assay: Tested in vitro against strand -transfer (ST) activity in the presence of Mg2+ as the cationic cofactor
Procedure, shortened: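 Strand transfer by purified recombinant HIV-1 integrase with Mg2+ as cofactor, monitored in a microtiter plate format with viral-end and target DNAs; product detected through a digoxygenin label in the DNA; compounds titrated.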

[3] = target: T1, Gag-Pol polyprotein [489-587]; assay: Inhibition of strand -transfer (ST) activity in the presence of Mn2+; procedure, shortened: as §1

| Structure (SMILES) | IC50 [1] | IC50 [2] | IC50 [3] |
| --- | --- | --- | --- |
| CC1(C)CC2(CC(C)(C)c3c(Br)c(OS(=O)(=O)O)c(OS(=O)(=O)O)c(Br)c32)c2c(Br)c(OS(=O)(=O)O)c(OS(=O)(=O)O)c(Br)c21 [3,3,3',3'-tetramethyl-1,1'-spirobi(indan)-4,4',7,7'-tetrabromo-5,5',6,6'-tetrol tetrasulfate] | 1.4 µM | 4 µM | 0.35 µM |
| CC1(C)CC2(CC(C)(C)c3cc(OS(=O)(=O)O)c(OS(=O)(=O)O)cc32)c2cc(OS(=O)(=O)O)c(OS(=O)(=O)O)cc21 [3,3,3',3'-tetramethyl-1,1'-spirobi(indan)-5,5',6,6'-tetrol tetrasulfate] | 2.8 µM |  | 2 µM |
| CC1(C)CC2(CC(C)(C)c3cc(N)c(O)cc32)c2cc(O)c(N)cc21 [3,3,3',3'-tetramethyl-1,1'-spirobi(indan)-5,5'-diamino-6,6'-diol Dihydrochloric salt] |  | 33 µM |  |
| CC1(C)CC2(CC(C)(C)c3ccc(O)c(NC(N)=O)c32)c2cc(O)c(NC(N)=O)cc21 (centres undefined) [3,3,3',3'-tetramethyl-1,1'-spirobi(indan)-6,6'-dihydroxy-5,7'-bisurea] | 420 µM |  | 350 µM |
| CC1(C)CC2(CC(C)(C)c3ccc(O)cc32)c2cc(O)ccc21 [3,3,3',3'-tetramethyl-1,1'-spirobi[2,3-dihydro-1H-indene]-6,6'-diol] | 275 µM |  | 231 µM |
| CC1(C)CC2(CC(C)(C)c3cc([N+](=O)[O-])c(O)c([N+](=O)[O-])c32)c2cc(O)c([N+](=O)[O-])cc21 (centres undefined) [3,3,3',3'-tetramethyl-5,5',7'-trinitro-1,1'-spirobi[2,3-dihydro-1H-indene]-6,6'-diol] | 44 µM | 47 µM | 25 µM |
| CC1(C)CC2(CC(C)(C)c3ccc(O)c([N+](=O)[O-])c32)c2cc(O)c([N+](=O)[O-])cc21 (centres undefined) [3,3,3',3'-tetramethyl-5,7'-dinitro-1,1'-spirobi[2,3-dihydro-1H-indene]-6,6'-diol] | 47 µM | 100 µM | 53 µM |
| CC1(C)CC2(CC(C)(C)c3c(Br)c(O)c(O)c(Br)c32)c2c(Br)c(O)c(O)c(Br)c21 [4,4',7,7'-tetrabromo-3,3,3',3'-tetramethyl-1,1'-spirobi[2,3-dihydro-1H-indene]-5,5',6,6'-tetraol] | 3.14 µM | 15 µM | 1.78 µM |
| CC1(C)CC2(CC(C)(C)c3cc(Br)c(O)cc32)c2cc(O)c(Br)cc21 [5,5'-dibromo-3,3,3',3'-tetramethyl-1,1'-spirobi[2,3-dihydro-1H-indene]-6,6'-diol] | 11 µM |  | 10 µM |
| CC1(C)CC2(CC(C)(C)c3cc(I)c(O)cc32)c2cc(O)c(I)cc21 [5,5'-diiodo-3,3,3',3'-tetramethyl-1,1'-spirobi[2,3-dihydro-1H-indene]-6,6'-diol] | 6.28 µM |  | 3.12 µM |
| CC1(C)CC2(CC(C)(C)c3cc(C=O)c(O)cc32)c2cc(O)c(C=O)cc21 [6,6'-dihydroxy-3,3,3',3'-tetramethyl-1,1'-spirobi[2,3-dihydro-1H-indene]-5,5'-dicarbaldehyde] | 35 µM | 16 µM | 6 µM |
| CC1(C)CC2(CC(C)(C)c3cc(S(=O)(=O)O)c(O)cc32)c2cc(O)c(S(=O)(=O)O)cc21 [6,6'-dihydroxy-3,3,3',3'-tetramethyl-1,1'-spirobi[2,3-dihydro-1H-indene]-5,5'-disulfonic acid] |  | 69 µM |  |
| CC1(C)CC2(CC(C)(C)c3cc(O)c(O)cc32)c2cc(O)c(O)cc21 [HIV-1 Integrase Inhibitor] | 17 µM |  | 5 µM |

— BindingDB's records for doi:10.1021/jm990600c (University of California, 2000)
